Legend:
[1] = molecular target: Mu-type opioid receptor (Homo sapiens) (UniProt P35372); assay: Antagonist activity at human cloned mu opioid receptor expressed in CHO cells assessed as inhibition of DAMGO-stimulated [35S]GTPgammaS binding; assay type: functional, cell-based
In short: (§1)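 Agonist concentration-response curves for stimulated [35S]GTPγS binding are run with and without a single concentration of test compound. Ke = [L]/(DR−1), where DR is the ratio of agonist EC50 with and without compound.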

[2] = molecular target: Delta-type opioid receptor (Homo sapiens) (UniProt P41143); assay: Antagonist activity at human cloned delta opioid receptor expressed in CHO cells assessed as inhibition of DPDPE-stimulated [35S]GTP-gamma-S binding; assay type: functional, cell-based; in short: as §1
Sequence of Delta-type opioid receptor (Homo sapiens) (P41143 whole entry): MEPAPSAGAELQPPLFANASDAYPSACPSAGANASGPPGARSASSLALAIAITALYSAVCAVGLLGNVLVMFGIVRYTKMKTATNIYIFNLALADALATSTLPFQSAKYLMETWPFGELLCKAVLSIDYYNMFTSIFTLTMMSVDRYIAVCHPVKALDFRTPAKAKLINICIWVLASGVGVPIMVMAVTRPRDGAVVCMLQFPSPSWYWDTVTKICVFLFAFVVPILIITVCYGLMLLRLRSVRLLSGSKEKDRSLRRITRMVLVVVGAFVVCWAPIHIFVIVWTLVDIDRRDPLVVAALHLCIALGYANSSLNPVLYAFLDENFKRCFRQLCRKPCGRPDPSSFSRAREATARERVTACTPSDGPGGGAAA

[3] = molecular target: Kappa-type opioid receptor (Homo sapiens) (UniProt P41145); assay: Antagonist activity at human cloned kappa opioid receptor expressed in CHO cells assessed as inhibition of U69593-stimulated [35S]GTP-gamma-S binding; assay type: functional, cell-based; in short: as §1
Sequence of Kappa-type opioid receptor (Homo sapiens) (P41145 whole entry): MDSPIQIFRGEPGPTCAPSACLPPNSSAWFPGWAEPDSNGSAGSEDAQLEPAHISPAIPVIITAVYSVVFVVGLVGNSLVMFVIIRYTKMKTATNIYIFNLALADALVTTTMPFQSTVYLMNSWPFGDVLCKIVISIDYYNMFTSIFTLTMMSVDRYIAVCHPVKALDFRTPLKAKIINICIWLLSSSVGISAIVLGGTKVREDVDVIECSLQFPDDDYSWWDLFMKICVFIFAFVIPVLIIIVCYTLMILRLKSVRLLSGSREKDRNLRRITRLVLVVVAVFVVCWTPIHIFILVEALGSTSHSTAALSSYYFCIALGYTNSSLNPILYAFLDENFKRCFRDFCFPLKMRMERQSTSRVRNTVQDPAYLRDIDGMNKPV

CHO [4] = assay: Selectivity for human cloned kappa opioid receptor over human cloned mu opioid receptor expressed in CHO cells; assay type: cell-based
CHO [5] = assay: Selectivity for human cloned kappa opioid receptor over human cloned delta opioid receptor expressed in CHO cells; assay type: cell-based

Sequence of Mu-type opioid receptor (Homo sapiens) (P35372 whole entry): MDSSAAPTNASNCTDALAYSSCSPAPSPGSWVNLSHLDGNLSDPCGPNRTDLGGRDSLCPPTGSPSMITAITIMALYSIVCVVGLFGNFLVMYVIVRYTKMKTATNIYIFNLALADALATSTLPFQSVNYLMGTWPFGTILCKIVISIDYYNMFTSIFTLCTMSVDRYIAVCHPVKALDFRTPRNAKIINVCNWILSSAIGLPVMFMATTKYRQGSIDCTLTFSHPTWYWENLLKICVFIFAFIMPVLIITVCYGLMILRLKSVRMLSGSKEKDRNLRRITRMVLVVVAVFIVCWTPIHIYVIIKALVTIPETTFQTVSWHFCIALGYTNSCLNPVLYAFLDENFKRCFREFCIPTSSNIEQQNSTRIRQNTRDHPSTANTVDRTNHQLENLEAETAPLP

Structure (SMILES)	Ke [1] [nM]	Ke [2] [nM]	Ke [3] [nM]	Ratio Ke (CHO [4])	Ratio Ke (CHO [5])
CC[C@H](C)[C@@H](CN1CC[C@@](C)(c2cccc(O)c2)[C@@H](C)C1)NC(=O)[C@H]1Cc2ccc(O)cc2CN1	3	24	0.03	100	800
COc1ccc2cc(C(=O)N[C@H](CN3CC[C@@](C)(c4cccc(O)c4)[C@@H](C)C3)C(C)C)[nH]c2c1	13.7	282	10.9	1.3	26
COc1ccc2c(c1)CCN(CC(=O)N[C@H](CN1CC[C@@](C)(c3cccc(O)c3)[C@@H](C)C1)C(C)C)C2	11.4	76	26	0.4	3
COc1ccc2nc(C(=O)N[C@H](CN3CC[C@@](C)(c4cccc(O)c4)[C@@H](C)C3)C(C)C)[nH]c2c1	8.5	102	28.4	0.3	3.6
CC(C)[C@@H](CN1CC[C@@](C)(c2cccc(O)c2)[C@@H](C)C1)NC(=O)[C@H]1Cc2ccc([N+](=O)[O-])cc2CN1	7.9	65	6.4	1.2	10
CC(C)[C@@H](CN1CC[C@@](C)(c2cccc(O)c2)[C@@H](C)C1)NC(=O)[C@H]1Cc2ccc(NS(C)(=O)=O)cc2CN1	17.7	106	4	4.4	27
CC(C)CCN(CCN1CC[C@@](C)(c2cccc(O)c2)[C@@H](C)C1)C(=O)[C@H]1Cc2ccc(O)cc2CN1	0.5	9.3	1.2	0.4	8
CC(C)[C@@H](CN1CC[C@@](C)(c2cccc(O)c2)[C@@H](C)C1)NC(=O)c1cnc2cc(O)ccc2c1	48	229	9.3	5.2	25
COc1ccc2cc(C(=O)N[C@H](CN3CC[C@@](C)(c4cccc(O)c4)[C@@H](C)C3)C(C)C)cnc2c1	19.5	158	11.4	1.7	14
CC(C)CN(CCN1CC[C@@](C)(c2cccc(O)c2)[C@@H](C)C1)C(=O)[C@H]1Cc2ccc(O)cc2CN1	1	39	1.9	0.5	21
CC(C)[C@@H](CN1CC[C@@](C)(c2cccc(O)c2)[C@@H](C)C1)NC(=O)CN1CCc2ccc(O)cc2C1	9.2	177	23.5	0.4	7.5
CC(=O)Nc1ccc2c(c1)CN[C@@H](C(=O)N[C@H](CN1CC[C@@](C)(c3cccc(O)c3)[C@@H](C)C1)C(C)C)C2	11	555	1.4	7.9	396
CC(C)[C@@H](CN1CC[C@@](C)(c2cccc(O)c2)[C@@H](C)C1)NC(=O)[C@H]1Cc2ccc(N)cc2CN1	12.6	373	0.2	63	1860
CC(C)[C@@H](CN1CC[C@@](C)(c2cccc(O)c2)[C@@H](C)C1)NC(=O)c1c[nH]c2cc(O)ccc12	4.8	224	4.5	1.1	50
CC(C)[C@@H](CN1CC[C@@](C)(c2cccc(O)c2)[C@@H](C)C1)NC(=O)CN1CCc2cc(O)ccc2C1	21.4	408	3.9	5.5	105
CC(C)[C@@H](CN1CC[C@@](C)(c2cccc(O)c2)[C@@H](C)C1)NC(=O)[C@H]1Cc2ccc(O)cc2CN1	–	–	–	1250	3800
CC(C)[C@@H](CN1CC[C@@](C)(c2cccc(O)c2)[C@@H](C)C1)NC(=O)c1cc2ccc(O)cc2[nH]1	23.8	97	34.1	0.7	3
CC(C)[C@@H](CN1CC[C@@](C)(c2cccc(O)c2)[C@@H](C)C1)NC(=O)[C@H]1Cc2ccccc2CN1	–	–	56	–	–
CC(C)[C@@H](CN1CC[C@@](C)(c2cccc(O)c2)[C@@H](C)C1)NC(=O)c1nc2ccc(O)cc2[nH]1	15.6	290	22.4	0.7	13
COc1ccc2c(c1)CN(CC(=O)N[C@H](CN1CC[C@@](C)(c3cccc(O)c3)[C@@H](C)C1)C(C)C)CC2	17.7	51.7	16.8	1	3
COc1ccc2c(c1)CN[C@@H](C(=O)N[C@H](CN1CC[C@@](C)(c3cccc(O)c3)[C@@H](C)C1)C(C)C)C2	51.4	118	0.06	857	1980

Reference: ChEMBL document CHEMBL1144010, “Synthesis and in vitro opioid receptor functional antagonism of analogues of the selective kappa opioid receptor antagonist (3R)-7-hydroxy-N-((1S)-1-{[(3R,4R)-4-(3-hydroxyphenyl)-3,4-dimethyl-1-piperidinyl]methyl}-2-methylpropyl)-1,2,3,4-tetrahydro-3-isoquinolinecarboxamide (JDTic)” (J Med Chem, 2008)
